71 compounds from PubChem BioAssay AID2237 (Johns Hopkins Ion Channel Center, 2010) can be followed below.

Out of some 310,000 compounds screened, about 1,500 (0.48%) were called active. The sample holds actives, similar compounds and a random draw of the others, so the mix is not that of the screen.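 How the source made its calls: active means B-score above 5 SD of library B-scores, and initial fluorescence ratio not above library mean plus 5 SD; inactive means the rest.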

Chain of Short transient receptor potential channel 4 (Mus musculus) (Q9QUQ5 whole entry, looked up): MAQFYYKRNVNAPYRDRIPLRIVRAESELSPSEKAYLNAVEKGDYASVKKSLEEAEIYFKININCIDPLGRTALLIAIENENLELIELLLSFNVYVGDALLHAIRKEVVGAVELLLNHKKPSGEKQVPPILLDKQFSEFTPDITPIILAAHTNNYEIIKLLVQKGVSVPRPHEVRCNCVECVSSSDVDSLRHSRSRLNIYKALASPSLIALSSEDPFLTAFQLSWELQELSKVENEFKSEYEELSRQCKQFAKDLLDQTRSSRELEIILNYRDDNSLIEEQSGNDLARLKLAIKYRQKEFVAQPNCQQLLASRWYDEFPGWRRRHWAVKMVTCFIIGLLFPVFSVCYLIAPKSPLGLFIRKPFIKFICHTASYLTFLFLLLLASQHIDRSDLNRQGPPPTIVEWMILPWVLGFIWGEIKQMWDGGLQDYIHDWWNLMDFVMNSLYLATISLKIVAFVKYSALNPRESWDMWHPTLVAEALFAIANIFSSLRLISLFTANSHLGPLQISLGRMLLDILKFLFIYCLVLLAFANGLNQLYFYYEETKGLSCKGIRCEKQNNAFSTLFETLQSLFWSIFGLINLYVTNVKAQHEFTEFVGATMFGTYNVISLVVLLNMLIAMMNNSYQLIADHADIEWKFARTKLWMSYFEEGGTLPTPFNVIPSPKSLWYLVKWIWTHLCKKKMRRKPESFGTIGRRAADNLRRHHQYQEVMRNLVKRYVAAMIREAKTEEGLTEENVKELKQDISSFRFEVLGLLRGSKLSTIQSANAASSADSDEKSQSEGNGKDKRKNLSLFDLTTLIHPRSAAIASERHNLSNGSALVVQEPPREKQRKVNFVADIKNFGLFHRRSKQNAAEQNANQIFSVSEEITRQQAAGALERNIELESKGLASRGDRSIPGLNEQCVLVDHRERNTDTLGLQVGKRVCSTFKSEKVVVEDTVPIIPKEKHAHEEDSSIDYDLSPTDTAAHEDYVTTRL

The test addresses Short transient receptor potential channel 4 (Mus musculus) (UniProt Q9QUQ5). The test is described as follows: TRPC4 cation channel opening, calcium rise – Fluo4 calcium, HEK293 TRPC4beta/mu-opioid cells, primary screen (AID 2237).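 On B-score: positive B-score marks a calcium rise read as TRPC4 activation.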 Particulars: Fluo4 calcium fluorescence, at 10 µM; active compounds read high. The essentials: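 Material: TRPC4beta and mu-opioid receptor HEK293 stable cells | Incubation: 45 min room-temperature Fluo4 loading, 110 s read | Detection: Kinetic Fluo4 calcium fluorescence | Measure: Integrated baseline-normalised fluorescence ratio, converted to per-well B score | Benchmarks: Low control buffer alone, high control maximal DAMGO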
For the compound `CN(C)CCCN(C(=O)c1ccc(S(=O)(=O)N2CCCCCC2)cc1)c1nc2cc3c(cc2s1)OCCO3`, the B-score result was “inactive”.

As to `CC#CC[N+](C)(C)CCCCCC`, the B-score result is “inactive”.

For the compound `CCc1ccc(C(CNc2nc(C(F)(F)F)nc3ccccc23)N(C)C)cc1` (stereo unspecified), the B-score is 51 (active).

`COc1ccc(-c2nc(CS(=O)(=O)CC(=O)NCc3cccc(Br)c3)c(C)o2)cc1`: the B-score entry is “inactive”.

Turning to `O=C(Nc1ccc2sc3ccccc3c(=O)c2c1)c1ccccc1Cl`, the B-score entry was “inactive”.

Take `Cc1cc(-c2ccc(C)c(S(=O)(=O)NCCCN(Cc3ccccc3)C(C)C)c2)on1`: the B-score is 127 (active).

Turning to `CCN(CC)c1ccc(NC(=O)C2CCC(CNc3c(N4CCCC4)c(=O)c3=O)CC2)c(C)c1` (stereo unspecified), the B-score result is “inactive”.

Consider `O=C(COc1cc(Cl)c(Cl)cc1Cl)NCCc1ccccn1`, for which the B-score was 85 (active).

Turning to `Cc1[nH]n(-c2cccc(Cl)c2)c(=O)c1/C=N/n1c(C)nc2ccccc2c1=O`, the B-score result was “inactive”.

As for `CCNS(=O)(=O)c1ccc(NC(=O)Nc2cccc(OC)c2)cc1`, the B-score is 54 (active).

Turning to `O=C(CCc1ccccc1)NNC(=O)COc1ccc(Cl)cc1`, the B-score result was “inactive”.

With `CCc1ccccc1NC(=O)c1cc(-c2ccc3c(c2)OCO3)on1`, the B-score entry was “inactive”.

As to `CCOC(=O)c1cc(C#N)c(N2CCCCC2)nc1-c1ccccc1`, the B-score result was “inactive”.

Consider `Cc1ccc(C(=O)CCC(=O)N(C)CC(=O)Nc2c(Cl)cccc2Cl)cc1`, for which the B-score result is “inactive”.

Consider `CC1CCCN(CCOCCOc2ccccc2-c2ccccc2)C1` (stereo unspecified), for which the B-score was 54 (active).

As to `CCOC(=O)c1cnn(Cc2ccccc2Cl)c1N`, the B-score entry was “inactive”.

In the case of `COc1ccc2c(c1)SC(C)CC2=O` (stereo unspecified), the B-score result is “inactive”.

`Cc1cccc(-c2nc3ccccc3c(=O)n2NC(=O)Cc2ccc(Cl)cc2)c1`: the B-score entry was “inactive”.

`COc1ccc(-n2nc(C(=O)NCC(=O)Nc3cccc(C)n3)c3ccccc3c2=O)cc1`: the B-score entry is “inactive”.

Regarding `Cc1nc(CNS(=O)(=O)c2cccnc2)cs1`, the B-score result was “inactive”.

Regarding `COc1ccc(Cl)cc1NC(=O)[C@@H]1CCCN1C(=O)c1cccs1`, the B-score result was “inactive”.

Regarding `CC1CN(CCCOc2ccccc2-c2ccccc2)CC(C)O1` (stereo unspecified), the B-score result is “inactive”.

For `Cc1ccc(CNC(=O)c2c(-c3ccccc3)noc2C)cc1`, the B-score result was “inactive”.

With `Oc1c(Cl)cc(Cl)c(Cl)c1Cc1c(O)c(Cl)cc(Cl)c1Cl`, the B-score is 53 (active).

As to `OC(CNCc1ccc2c(c1)OCO2)COc1ccccc1` (stereo unspecified), the B-score entry was “inactive”.

For `OCCC1CN(Cc2ccccc2-c2ccco2)CCN1Cc1ccsc1` (stereo unspecified), the B-score was 44 (active).

In the case of `CN1C(CC(=O)Nc2ccc(Br)cc2)c2ccccc2CC1(C)C` (stereo unspecified), the B-score was 109 (active).

For `CN(C)CCCN(C(=O)c1ccc(S(=O)(=O)N2CCCCCC2)cc1)c1nc2ccc(Br)cc2s1`, the B-score entry was “inactive”.

As for `CC1CCN(CC(=O)Nc2nccs2)CC1`, the B-score result was “inactive”.

Consider `CC(C[N+](C)(C)C)OC(N)=O` (stereo unspecified), for which the B-score entry is “inactive”.

For the compound `CCCOc1ccc(Cc2c(O)nc(N)[nH]c2=O)cc1C`, the B-score entry was “inactive”.

With `O=C(COc1ccc(Br)cc1F)NC1CCN(Cc2ccccc2)CC1`, the B-score entry was “inactive”.

Consider `CCOc1ccccc1CNS(=O)(=O)c1cc(-c2cc(C)no2)ccc1C`, for which the B-score result is “inactive”.

Regarding `CCOc1ccc(CC(=O)NC2CCN(Cc3ccccc3)CC2)cc1`, the B-score entry was “inactive”.

`CC(=O)Nc1nc2ccccc2n1Cc1ccc(C)cc1`: the B-score result is “inactive”.

On to `CCOc1ccc(NS(=O)(=O)c2ccc(C(=O)NCC(c3ccccc3OC)N3CCCC3)cc2)cc1` (stereo unspecified), for which the B-score entry is “inactive”.

Consider `CN(CCc1ccccn1)C(=O)c1ccc(OC2CCN(CCc3ccccc3)CC2)cc1`, for which the B-score entry is “inactive”.

In the case of `Cc1ccc(NC(=O)c2csc3c2CCCC3)cc1`, the B-score result was “inactive”.

As for `Cc1ccc(-n2[nH]c(C)c(/C=N/N3C(=O)c4cccc5cccc(c45)C3=O)c2=O)cc1`, the B-score is 131 (active).

`COc1ccc(N(CC(=O)Nc2ccc(C)cc2C)S(=O)(=O)c2ccccc2[N+](=O)[O-])c(OC)c1`: the B-score entry was “inactive”.

As to `CCOc1ccc(CN2CCNC(=O)C2CC(=O)NCCCC2CCCC2)cc1` (stereo unspecified), the B-score entry is “inactive”.

Take `COc1ccc(C(=O)NNC(=S)NC(=O)c2ccccc2[N+](=O)[O-])cc1`: the B-score entry is “inactive”.

Take `COc1ccccc1CCNS(=O)(=O)c1cc2c3c(c1)C(C)C(=O)N3CCC2` (stereo unspecified): the B-score entry is “inactive”.

Consider `CCn1cc(-c2cc(C(=O)O)on2)c(C)n1`, for which the B-score entry was “inactive”.

For the compound `CN1CCN(C(=O)CCc2ncc(C(F)(F)F)cc2Cl)CC1`, the B-score result is “inactive”.

As to `COc1cc(C(=O)Nn2c(CC(C)C)nc3ccccc3c2=O)cc(OC)c1OC`, the B-score entry was “inactive”.

Turning to `O=S(=O)(NCCc1ccncc1)c1ccccc1`, the B-score result is “inactive”.

On to `COC(=O)C1CCN(C(=O)NC2CC(=O)N(c3ccc4c(c3)OCCO4)C2)CC1` (stereo unspecified), for which the B-score result was “inactive”.

Regarding `CC(O)CN(Cc1ccc(Cl)cc1)CC(C)O` (stereo unspecified), the B-score result was “inactive”.

On to `CC(=O)N1CCN(CC(c2ccccc2)c2ccccc2)CC1`, for which the B-score entry is “inactive”.

Regarding `NS(=O)(=O)c1ccc(CCNc2nc(C(F)(F)F)nc3ccccc23)cc1`, the B-score entry is “inactive”.

Consider `CC(C)Sc1ncnc2c1cnn2-c1ccccc1`, for which the B-score entry is “inactive”.

On to `COc1cc(OC)c(-n2c(C)cc(C=O)c2C)cc1Cl`, for which the B-score result is “inactive”.

For `O=C(NCc1ccccc1)C1=C[C@H](C2CC2)C[C@H](OCc2ccc(CO)cc2)O1`, the B-score entry is “inactive”.

As for `Cc1ccc(S(=O)(=O)N2CCC(N3CCCCCC3)CC2)cc1`, the B-score entry is “inactive”.

As to `CCOC(=O)c1cc(C)nc(S(C)(=O)=O)c1C#N`, the B-score entry was “inactive”.

Take `O=C(CCCN=C1NS(=O)(=O)c2ccccc21)OCC(=O)c1ccc(F)c(F)c1`: the B-score is 50 (active).

As to `O=C(Nc1ccc(F)c(Cl)c1)C1CCN(S(=O)(=O)c2cccnc2)CC1`, the B-score result was “inactive”.

As to `CC(NC(=O)C(C)(C)C)C(c1cccs1)N1CCN(Cc2ccccc2)CC1` (stereo unspecified), the B-score entry is “inactive”.

In the case of `COc1cc(C(=O)N(C)Cc2cccc(OC)c2OC)ccc1OCC(=O)Nc1cccc(C(F)(F)F)c1`, the B-score result was “inactive”.

In the case of `COc1ccc(C(CNC(=O)c2ccc(S(=O)(=O)Nc3ccccc3F)cc2)N(C)C)cc1` (stereo unspecified), the B-score entry is “inactive”.

Regarding `CC(Oc1ccc2ccccc2c1)C(=O)NNC(=S)NC(=O)c1ccco1` (stereo unspecified), the B-score is 65 (active).

Regarding `COc1ccccc1NC(=O)CC(NCCN(C)C)C(=O)O` (stereo unspecified), the B-score result was “inactive”.

`OCCNCc1cccc(OCc2ccccc2Cl)c1`: the B-score result is “inactive”.

As to `COc1ccc(C(=O)NC(=S)NNC(=O)c2c(-c3ccccc3)noc2C)cc1`, the B-score is 133 (active).

For the compound `CCCC(C(=O)NC1CCCC1)N(C(=O)Cn1nnc(-c2ccc(C)o2)n1)c1cccc(O)c1` (stereo unspecified), the B-score result is “inactive”.

Turning to `OCCC#Cc1ccc(CN2CCN(Cc3ccsc3)C(CCO)C2)cc1` (stereo unspecified), the B-score entry is “inactive”.

With `COc1ccc(CN2CCCC(C(=O)c3ccc(Cl)cc3)C2)cc1Cn1cncn1` (stereo unspecified), the B-score was 48 (active).

Consider `CN(C)C(=O)N1CCNCC1`, for which the B-score entry was “inactive”.

As for `CCOC(=O)c1ccccc1NC(=O)c1c(N)n(C)c(=O)[nH]c1=O`, the B-score result is “inactive”.

Take `COc1ccc(C2CC(c3ccc(Cl)cc3Cl)Nc3nc(N)nn32)cc1OC` (stereo unspecified): the B-score result is “inactive”.
